JMJD2C inh: inhibitors of GASC-1 histone demethylase, primary screen, biochemical, fluorescence, DELFIA europium. GST-JMJD2C(1-420) H3K9me3 demethylation. inhibition, % at 2.35 µM. 330,000 tested, 0.069% active. AID 2099, 2009;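 active means more than half of a compound's replicate wells show inhibition beyond 50%, single wells judged on their own value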;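 further: signal counts dimethyl H3K9 product captured on neutravidin plate; 0% = median of DMSO wells and 100% = 0.3 times that DMSO median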
Target sequence (Q9H3R0 1-420 limits assumed): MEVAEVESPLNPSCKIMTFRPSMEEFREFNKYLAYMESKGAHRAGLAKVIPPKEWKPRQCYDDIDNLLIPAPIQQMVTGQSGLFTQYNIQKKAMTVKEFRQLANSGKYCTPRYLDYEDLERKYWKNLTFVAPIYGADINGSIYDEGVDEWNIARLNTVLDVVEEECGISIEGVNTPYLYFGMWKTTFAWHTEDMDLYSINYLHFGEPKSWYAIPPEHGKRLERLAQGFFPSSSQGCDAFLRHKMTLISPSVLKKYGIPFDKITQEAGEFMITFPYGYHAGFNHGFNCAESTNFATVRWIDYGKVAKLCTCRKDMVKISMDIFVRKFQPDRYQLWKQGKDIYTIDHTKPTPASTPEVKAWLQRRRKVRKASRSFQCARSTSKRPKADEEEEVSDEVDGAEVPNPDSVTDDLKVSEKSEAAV
HIF act: HIF pathway transcriptional activators, primary screen, cell-based, U2OS HRE-luciferase, luminescence; activation, % at 7.5 µM (by protocol); AID 1910, 2009; U2OS HRE-luciferase reporter; normalized: DMSO 0%, desferrioxamine 100%; 300,000 tested, 0.32% active;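 active means mean activation of at least 10% of the iron chelator positive control signal, with at least half of replicates also reaching 10%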
SUMO Mot1 rescue: yeast Mot1-301 growth rescue at high temperature, primary screen, SUMOylation pathway inhibitor project, S. cerevisiae, ATP luminescence, 38.5C | S. cerevisiae Mot1-301 growth rescue; percent above DMSO median, 100 means doubled | growth rescue, % at 18.8 µM | 320,000 tested, 1% active | AID 2716, 2010;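 active means every valid replicate shows activation above 250% relative to neutral control wells; inactive means the rest, any valid replicate at or below 250%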;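 further: OY570 slx delta 5 strain wells were the positive control but not used for scaling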
T cell HTS: modulators of CD8 T cell-vesicle binding, primary screen, mouse 2C CD8+ T cells, flow cytometry; 330,000 tested, 0.068% active; response (vesicle binding), % at 7 µM; 2C CD8+ T cell-vesicle binding; hits give low values;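 active means response, share of CD8 T cells binding vesicles, and their 90th percentile fluorescence all below set limits, cut at about 80% in these data, passing the limit was not always enough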;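 further: values below 100% mean blocked vesicle binding to the CD8+ T cells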
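System: murine 2C transgenic CD8+ T lymphocytes; also added: QL9-loaded Drosophila micro-vesicles; times: binding 1.5 h at 37 °C; measured by: flow cytometry, PE anti-B7-1 (FL2) versus Alexa647 anti-CD8 (FL8), PFA-fixed; control set: Peptide-free naked vesicles (low) and QL9 vesicles with 0.7% DMSO vehicle (high)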
Numbers without * were called inactive; i = inactive; · = no result shown. Sampled rows, rich in hits. Any-hit rate of the full collection: about 1.4%.

SMILES	JMJD2C inh	HIF act	SUMO Mot1 rescue	T cell HTS
CN(C)/N=C/C=C1\CCC/C(=C/c2cccs2)C1=O	-0.3	10.3*	0.0	271.2
CC(C)(C)C(=O)NC(=S)Nc1ccccc1F	6.5	-32.0	435.8*	i
COc1ccc(S(=O)(=O)Nc2cccc3c2O[C@H](CN(C)Cc2ccc(-c4ccccc4)cc2)[C@@H](C)CN([C@H](C)CO)C3=O)cc1	-3.6	·	-6.3	169.9
O=[N+]([O-])c1cccc(N/N=C/c2cc([N+](=O)[O-])ccc2O)c1	-31.0	0.6	301.5*	324.0
CCC/C(=N\NC(=O)C1CC1)c1ccccc1	-6.0	1.2	-1.4	444.3
CN(C)CCN1C(=O)C(=O)/C(=C(/O)c2ccc(S(=O)(=O)N3CCOCC3)cc2)C1c1ccccc1 (centres undefined)	-20.6	0.4	314.5*	235.9
COc1ccc(C(=O)N2CCN(c3ccc(NC(=O)Cc4ccccc4)cc3)CC2)cc1	2.5	0.0	-6.3	0.0*
Nc1cc(C(=O)OCC(=O)c2ccc(CC(=O)N3CCOCC3)s2)ccc1Cl	9.5	·	-0.9	0.0*
COc1ccccc1CNCc1ccc(C)cc1	0.7	1.1	-18.3	195.1
Cc1cc2nc3ccc(=[N+](C)C)cc-3sc2cc1N	0.0	-3.0	·	·
Cc1ccc(C)c(N(C(=O)c2csnn2)C(C(=O)NC2CCCC2)c2cccnc2)c1 (centres undefined)	71.4*	0.0	-2.1	270.0
Cc1ccc(OCc2nnc(SCC(=O)O)n2-c2ccccc2)cc1	-20.3	0.1	-7.4	133.8
O=C(CSc1ccccn1)Nc1nonc1[N+](=O)[O-]	-6.4	-5.0	·	323.3
CCOc1ccc(-n2cc(C(=O)Nc3cccc(OC)c3)c3cc(OC)c(OC)cc3c2=O)cc1	-10.2	-1.2	0.4	434.5
COC(=O)c1sccc1NC(=O)c1ccc(OC)cc1OC	-2.9	0.0	420.1*	216.4
COc1ccc(/C=N\Nc2ccccc2[N+](=O)[O-])c(C(=O)O)c1OC	-9.7	0.7	974.0*	117.1
COc1cccc(/C=N/Nc2cc(-n3nc(C)cc3-c3ccccc3)ncn2)c1O	-4.8	51.8*	-23.7	685.5
CN(C)c1ccc(/C=C(/C(=O)c2ccc(Cl)cc2Cl)n2cncn2)cc1	1.3	-0.2	308.4*	0.0
Cc1cc(C)n(-c2ccc3cccc(NS(C)(=O)=O)c3n2)n1	-7.5	52.2*	-14.9	354.3
O=C(O)c1ccccc1Nc1ccc([N+](=O)[O-])cc1C(=O)O	8.0	14.2*	-7.3	i
O=C(O)c1cccc(N2CCCC2=O)c1	4.2	47.4*	0.2	464.7
CCN(CC)C1CC(=O)N(c2cccc(C)c2)C1=O (centres undefined)	-10.6	-0.1	285.3*	155.1
S=C(NCCC1=CCCCC1)NCc1ccco1	-3.2	1.8	·	200.8
O=C(CCNC(=O)c1ccc([N+](=O)[O-])cc1)NCc1cccs1	-5.1	·	-22.5	502.1
Cn1c(O)c(N=NC(=O)c2ccco2)c2ccccc21	-11.6	0.2	-0.9	106.3
SMILES	JMJD2C inh	HIF act	SUMO Mot1 rescue	T cell HTS
CN(C)S(=O)(=O)c1ccc(Cl)c(NC(=O)COC(=O)c2ccc3c(c2)NC(=O)CS3)c1	18.0	0.0	425.2	465.1
CCCC(=O)NC(c1ccc(C)cc1)c1ccc2cccnc2c1O (centres undefined)	-1.8	124.8*	1.2	343.8
O=C(NCC1CCCO1)c1cccc(S(=O)(=O)NCc2ccccc2)c1 (centres undefined)	13.1	-0.4	-20.8	417.2
Fc1cccc2sc(N3CCCC3)nc12	1.6	3.4	·	i
COCc1cc(C)nc(NC2CC(C)(C)NC(C)(C)C2)c1C#N	2.5	-1.9	-7.8	i
C=CCC[C@H](Cc1ccc(F)cc1)C(=O)OC[C@H](C)NC(=O)[C@@H](CC=C)CC(=O)N[C@H](CO)Cc1ccccc1	7.2	·	14.6	61.0*
COc1cc2ccccc2cc1C(=O)NNC(=O)c1ccccc1O	11.9	11.9*	6.3	284.2
COc1ccc(S(=O)(=O)N2CCCCC2)cc1NC(=O)[C@@H]1CCCN1C(=O)c1cccs1	-10.8	·	204.7	904.6
CCN(CC)c1nc(C(F)(F)F)nc2c1nnn2Cc1ccccc1	3.6	-1.1	-7.1	155.5
CCOc1ccc(-c2c(C(=O)N/N=C/c3cccnc3)nnn2-c2nonc2N)cc1	-18.6	24.8*	11.4	361.1
COc1ccc(C(=O)O)c(OC)n1	3.6	-0.3	313.3*	198.7
COc1cc(C(=O)NNC(=O)C2CCCC2)cc(OC)c1OC	-2.5	-0.2	-21.8	239.7
COC(=O)CC(NC(=O)CN1CCN(c2ccc(F)cc2)CC1)c1cccc(F)c1 (centres undefined)	-17.0	-0.4	13.6	350.6
CC1(C)NC(=O)N(CC(=O)N2CCN(c3cccc(Cl)c3)CC2)C1=O	·	·	-1.4	222.5
O=C(NCc1ccc(Cl)cc1)C1CCN(S(=O)(=O)c2ccc(F)cc2)CC1	0.5	-0.2	238.5	314.4
CCCNC(=O)c1cc(-c2ccco2)on1	-4.2	16.1*	0.2	533.8
Cc1cc(C)n(-c2nc3ccccc3c(=O)n2OCC#N)n1	-4.5	14.1*	-17.7	263.2
COc1ccc(-c2cc(C(F)(F)F)nc(S(=O)(=O)CCCC(=O)Nc3cc(C)on3)n2)cc1OC	4.0	11.6*	·	·
CC/C(C)=N/Nc1cccc([N+](=O)[O-])c1	1.0	-0.1	275.4*	184.8
CCC1(CC)NC(=O)N(CC(=O)Nc2cccc3ccccc23)C1=O	-12.7	·	13.5	152.2
O=[N+]([O-])c1ccc(O)c(/C=N/Nc2ccccn2)c1	-13.9	63.2*	0.2	363.1
COc1ccc(CNc2nc(NCc3ccc(OC)cc3)n(S(C)(=O)=O)n2)cc1	-2.3	-0.1	14.3	203.6
CC(C)C(=O)NC(c1ccco1)c1ccc2cccnc2c1O (centres undefined)	1.9	21.9*	2.8	221.6
CC(C)Oc1ccccc1C1NC(=O)CCC1[N+](=O)[O-] (centres undefined)	-25.9	-11.0	-14.8	154.0
Cc1ccc2c(c1)C1(OCCCO1)C(=O)N2	1.3	-1.7	-11.3	184.9
CCNc1nc(N)nc(-c2cc(Cl)ccc2O)n1	-2.3	4.7	38.7	83.4
CN(c1ccccc1)S(=O)(=O)c1ccc(C(=O)NNC(=O)c2ccccc2)cc1	·	·	·	388.0
CN1CCCCCC1C(=O)N1CCC(N2CCC(C(=O)N3CCOCC3)CC2)CC1 (centres undefined)	-9.0	0.0	270.4*	128.5
NNC(=O)c1cccnc1Oc1ccccc1	i	0.0	-22.7	640.4

High-throughput results as filed in PubChem.
